According to ChEMBL document CHEMBL4261600 (Eur J Med Chem, 2018):

How the values were obtained:
[1] = target: Tyrosine-protein kinase Srms (Homo sapiens) (UniProt Q9H3Y6); assay: Binding affinity to wild-type human partial length SRMS (L208 to P488 residues) expressed in mammalian expression system assessed as remaining unbound target protein level at 1000 nM by Kinomescan method relative to control
[2] = target: Cyclin-dependent kinase 17 (Homo sapiens) (UniProt Q00537); assay: Binding affinity to wild-type human full length PCTK2 (M1 to F523 residues) expressed in bacterial expression system assessed as remaining unbound target protein level at 1000 nM by Kinomescan method relative to control
In short: (§1)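 KINOMEscan competition binding profile across a panel of 468 kinases and mutants, with the inhibitor tested at a single concentration of 1 μM. Binding is reported as percent of control, meaning signal relative to a DMSO control.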

[3] = tested on: ALK tyrosine kinase receptor (Homo sapiens), Q9UM73 [L1196M]; assay: Binding affinity to wild-type human partial length ALK L1196M mutant (I1088 to E1409 residues) expressed in mammalian expression system assessed as remaining unbound target protein level at 1000 nM by Kinomescan method relative to control
In short: (§2)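 Profiled in a KINOMEscan binding panel with the inhibitor at a single concentration of 1 μM. Binding to each kinase was read out as percent of control, relative to a DMSO control. Strong binders were defined as those with a percent control value below 1.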

[4] = target: Insulin-like growth factor 1 receptor (Homo sapiens) (UniProt P08069); assay: Binding affinity to wild-type human partial length IGF1R (L972 to D1294 residues) expressed in bacterial expression system assessed as remaining unbound target protein level at 1000 nM by Kinomescan method relative to control
[5] = target: Serine/threonine-protein kinase pim-1 (Homo sapiens) (UniProt P11309); assay: Binding affinity to wild-type human partial length PIM1 (A15 to K313 residues) expressed in bacterial expression system assessed as remaining unbound target protein level at 1000 nM by Kinomescan method relative to control
[6] = target: TGF-beta receptor type-1 (Homo sapiens) (UniProt P36897); assay: Binding affinity to wild-type human partial length TGFBR1 (D179 to M503 residues) expressed in bacterial expression system assessed as remaining unbound target protein level at 1000 nM by Kinomescan method relative to control
[7] = target: Inhibitor of nuclear factor kappa-B kinase subunit epsilon (Homo sapiens) (UniProt Q14164); assay: Binding affinity to wild-type human full length IKK-epsilon (M1 to V716 residues) expressed in mammalian expression system assessed as remaining unbound target protein level at 1000 nM by Kinomescan method relative to control; in short: as §1
[8] = tested on: Epidermal growth factor receptor (Homo sapiens), P00533 [T790M]; assay: Binding affinity to human partial length EGFR T790M mutant (R669 to G1022 residues) expressed in mammalian expression system assessed as remaining unbound target protein level at 1000 nM by Kinomescan method relative to control
In short: (§3)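 KINOMEscan competition-binding profiling across the panel of 468 kinases and mutants, with inhibitor tested at 1 μM. Binding is expressed as percent of control, with DMSO as the reference control.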

[9] = target: Mitogen-activated protein kinase kinase kinase kinase 2 (Homo sapiens) (UniProt Q12851); assay: Binding affinity to wild-type human partial length MAP4K2 (M1 to G318 residues) expressed in mammalian expression system assessed as remaining unbound target protein level at 1000 nM by Kinomescan method relative to control
In short: (§4)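 KINOMEscan binding panel of 468 kinases/mutants. Inhibitor was tested at a single concentration of 1 μM. Binding is reported as percent of control, defined relative to a DMSO control.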

HL-60 = assay: Induction of apoptosis in human HL60 cells assessed as decrease in c-MYC level after 2 hrs by immunoblotting analysis; type: functional, cell-based
[10] = target: Ephrin type-A receptor 3 (Homo sapiens) (UniProt P29320); assay: Binding affinity to wild-type human partial length EPHA3 (D604 to K889 residues) expressed in bacterial expression system assessed as remaining unbound target protein level at 1000 nM by Kinomescan method relative to control; in short: as §4
[11] = target: Rho-associated protein kinase 1 (Homo sapiens) (UniProt Q13464); assay: Binding affinity to wild-type human partial length ROCK1 (M1 to R415 residues) expressed in mammalian expression system assessed as remaining unbound target protein level at 1000 nM by Kinomescan method relative to control
[12] = tested on: Fibroblast growth factor receptor 3 (Homo sapiens), P22607 [G697C]; assay: Binding affinity to human partial length FGFR3 G697C mutant (R442 to S771 residues) expressed in bacterial expression system assessed as remaining unbound target protein level at 1000 nM by Kinomescan method relative to control; in short: as §3
[13] = target: Cyclin-dependent kinase 16 (Homo sapiens) (UniProt Q00536); assay: Binding affinity to wild-type human partial length PCTK1 (G160 to A474 residues) expressed in mammalian expression system assessed as remaining unbound target protein level at 1000 nM by Kinomescan method relative to control; in short: as §4
[14] = target: Serine/threonine-protein kinase TNNI3K (Homo sapiens) (UniProt Q59H18); assay: Binding affinity to wild-type human full length TNNI3K (M1 to S835 residues) expressed in bacterial expression system assessed as remaining unbound target protein level at 1000 nM by Kinomescan method relative to control; in short: as §1
[15] = target: Serine/threonine-protein kinase RIO2 (Homo sapiens) (UniProt Q9BVS4); assay: Binding affinity to wild-type human partial length RIOK2 (M1 to D313 residues) expressed in mammalian expression system assessed as remaining unbound target protein level at 1000 nM by Kinomescan method relative to control
[16] = target: Serine/threonine-protein kinase RIO1 (Homo sapiens) (UniProt Q9BRS2); assay: Binding affinity to wild-type human full length RIOK1 (M1 to K568 residues) expressed in bacterial expression system assessed as remaining unbound target protein level at 1000 nM by Kinomescan method relative to control; in short: as §2
[17] = target: Serine/threonine-protein kinase ICK (Homo sapiens) (UniProt Q9UPZ9); assay: Binding affinity to wild-type human partial length ICK (M1 to P314 residues) expressed in mammalian expression system assessed as remaining unbound target protein level at 1000 nM by Kinomescan method relative to control; in short: as §4
[18] = target: Dual specificity mitogen-activated protein kinase kinase 7 (Homo sapiens) (UniProt O14733); assay: Binding affinity to wild-type human full length MKK7 (M1 to R419 residues) expressed in mammalian expression system assessed as remaining unbound target protein level at 1000 nM by Kinomescan method relative to control
In short: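 Single-point competition binding screen across a panel of 468 kinases and mutants, with the inhibitor at 1 μM. Binding is read out as percent of a DMSO control, and targets below 1 percent control were classed as strong binders.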

[19] = target: Cyclin-dependent kinase 8 (Homo sapiens) (UniProt P49336); assay: Binding affinity to wild-type human partial length CDK8 (M1 to T360 residues) expressed in bacterial expression system assessed as remaining unbound target protein level at 1000 nM by Kinomescan method relative to control
Homo sapiens = species on record: Homo sapiens; assay: Selectivity ratio of IC50 for recombinant full length His-tagged human CDK1/CyclinB to IC50 for recombinant full length His-tagged human CDK9/CyclinT1

## COCCN[C@H]1CC[C@H](Nc2cc(-c3csc(NCC4(C#N)CCOCC4)n3)c(Cl)cn2)CC1
[1]
  Activity: 89%
[2]
  Activity: 32%
[3]
  Activity: 78%
[4]
  Activity: 92%
[5]
  Activity: 55%
[6]
  Activity: 98%
[7]
  Activity: 99%
[8]
  Activity: 100%
[9]
  Activity: 56%
HL-60
  Activity: Dose-dependent effect
[10]
  Activity: 94%
[11]
  Activity: 93%
[12]
  Activity: 60%
[13]
  Activity: 46%
[14]
  Activity: 95%
[15]
  Activity: 80%
[16]
  Activity: 79%
[17]
  Activity: 40%
[18]
  Activity: 100%
[19]
  Activity: 100%
Homo sapiens
  Ratio IC50: > 1000
